Source: ChEMBL document CHEMBL1132221, “Isoxazolo-[3,4-d]-pyridazin-7-(6H)-one as a potential substrate for new aldose reductase inhibitors” (J Med Chem, 1999)

The compounds below were run against T1, Aldo-keto reductase family 1 member B1 (Bos taurus, UniProt P16116) (assay: In vitro inhibitory activity against Aldose reductase 2 obtained from calf lenses).

Cc1onc2c(=O)n(CCCC(=O)O)nc(-c3ccccc3)c12 and Cc1onc2c(=O)n(CCCCC(=O)O)nc(-c3ccccc3)c12 are within 1.5-fold of each other in IC50: 20.2 µM for the first, 28.4 µM for the second.

Compared with O=C(O)Cn1nc(-c2ccccc2)cc(NCCc2ccccn2)c1=O, O=C(O)Cn1nc(-c2ccccc2)cc(NCCc2ccccc2)c1=O is 2.3-fold lower in IC50: 157 µM for the first, 68.5 µM for the second.

Cc1onc2c(=O)n(CC(=O)O)nc(-c3ccc([N+](=O)[O-])cc3)c12 and Cc1onc2c(=O)n(CC(=O)O)nc(-c3ccc(Cl)cc3)c12 are within 1.5-fold of each other in IC50: 4.76 µM for the first, 3.72 µM for the second.

First: Cc1onc2c(=O)n(CCC(=O)O)nc(-c3ccccc3)c12
Second: Cc1onc2c(=O)n(CC(=O)O)nc(-c3ccccc3)c12
The IC50 of the first is 5.1-fold higher: 65.2 µM for the first, 12.7 µM for the second. The second is the more potent here.

Going from CC(=O)c1c(-c2ccccc2)nn(CC(=O)O)c(=O)c1NCCc1ccccc1 to CC(=O)c1c(-c2ccccc2)nn(CC(=O)O)c(=O)c1NCc1ccccc1, the IC50 falls from 93.9 µM to 27.6 µM (3.4-fold). The second is the more potent here.

Compared with Cc1c(-c2nc3cc(C(F)(F)F)ccc3s2)nc2c(O)n(CC(=O)O)nc(-c3ccccc3)c1-2, CC(=O)c1c(-c2ccccc2)nn(CC(=O)O)c(=O)c1NCc1ccc(Cl)cc1 is 2.7-fold lower in IC50: 97.9 µM for the first, 36.5 µM for the second. The second is the more potent here.

First: Cc1nn(CCCC(=O)O)c(=O)c2noc(C)c12
Second: Cc1nn(CC(=O)O)c(=O)c2noc(C)c12
The IC50 of the first is 1.5-fold higher: 65.1 µM for the first, 42 µM for the second. The second is the more potent here.

Cc1onc2c(=O)n(C(C)C(=O)O)nc(-c3ccccc3)c12 (configuration not stated) and CCC(C(=O)O)n1nc(-c2ccccc2)c2c(C)onc2c1=O (configuration not stated) are within 1.5-fold of each other in IC50: 76.8 µM for the first, 75 µM for the second.

C[c-]1[o+]nc2c(=O)n(CC(=O)O)nc(-c3cccc([N+](=O)[O-])c3)c21 and Cc1onc2c(=O)n(CC(=O)O)nc(-c3ccccc3[N+](=O)[O-])c12 are within 1.5-fold of each other in IC50: 4.46 µM for the first, 6.06 µM for the second.

First: Cc1onc2c(=O)n(CCCC(=O)O)nc(-c3ccc(Cl)cc3)c12
Second: Cc1onc2c(=O)n(CCC(=O)O)nc(-c3ccc(Cl)cc3)c12
The IC50 of the first is 3.3-fold lower: 10.4 µM for the first, 34.8 µM for the second. The first is the more potent here.

Going from CC(=O)c1c(-c2ccccc2)nn(CC(=O)O)c(=O)c1Nc1ccc(Br)cc1 to CC(=O)c1c(-c2ccccc2)nn(CCCC(=O)O)c(=O)c1N, the IC50 falls from 133 µM to 37 µM (3.6-fold). The second is the more potent here.

Compared with CCCC(C(=O)O)n1nc(-c2ccccc2)c2c(C)onc2c1=O (configuration not stated), O=C(O)Cn1nc(-c2ccccc2)cc(NCc2ccccc2)c1=O is 2.3-fold lower in IC50: 114 µM for the first, 48.8 µM for the second.

The compounds below were run against Aldo-keto reductase family 1 member B1 (Bos taurus) (UniProt P16116) (assay: In vitro inhibitory activity against Aldose reductase 2 obtained from calf lenses at a concentration of 16 uM).
In short: (§1)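 Calf lens ALR2 purified by DE52, Orange Matrex affinity and Sephadex G75 chromatography. Inhibitor in DMSO (1% final) added to a 37 °C reaction with 4.7 mM D,L-glyceraldehyde and 0.11 mM NADPH in 0.25 M sodium phosphate pH 6.8 containing 0.38 M ammonium sulfate. Activity followed as absorbance change at 340 nm, corrected with a blank lacking substrate.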

Work on CC(=O)c1c(-c2ccccc2)nn(CC(=O)O)c(=O)c1Nc1ccccc1 yielded an inhibition of 12%.

These compounds were tested against Aldo-keto reductase family 1 member B1 (Bos taurus) (UniProt P16116) (assay: In vitro inhibitory activity against Aldose reductase 2 obtained from calf lenses at a concentration of 142 uM).
In short: as §1

Compound CC(=O)c1c(-c2ccccc2)nn(CCC(=O)O)c(=O)c1N has an inhibition of 27%.

The compounds below were run against T1, Aldo-keto reductase family 1 member B1 (assay: In vitro inhibitory activity against aldose reductase (ALR2) obtained from calf lenses).
In short: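 ALR2 purified from calf lens: homogenate in pH 7 phosphate buffer with 5 mM DTT, then DE52 ion exchange, Orange Matrex affinity and Sephadex G75. Assay at 37 °C, 4.7 mM D,L-glyceraldehyde, 0.11 mM NADPH, 0.25 M sodium phosphate pH 6.8 with 0.38 M ammonium sulfate, 1% DMSO. NADPH oxidation read at 340 nm against a substrate-free blank.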

CC(=O)c1c(-c2ccccc2)nn(CC(=O)O)c(=O)c1N and CC(=O)c1c(C)nn(CC(=O)O)c(=O)c1N are within 1.5-fold of each other in IC50: 154 µM for the first, 210 µM for the second.

With Cc1onc2c(=O)n(C/C=C/C(=O)O)nc(-c3ccccc3)c12 the IC50 was 107 µM.

The compounds below were run against Aldo-keto reductase family 1 member B1 (Bos taurus) (UniProt P16116) (assay: In vitro inhibitory activity against Aldose reductase 2 obtained from calf lenses at a concentration of 190 uM).
In short: as §1

Cc1nn(CCC(=O)O)c(=O)c2noc(C)c12 gave an inhibition of 28%.

What follows are compounds tested against Aldo-keto reductase family 1 member B1 (Bos taurus) (UniProt P16116) (assay: In vitro inhibitory activity against Aldose reductase 2 obtained from calf lenses at a concentration of 82 uM).
In short: as §1

Nc1cc(-c2ccccc2)nn(CC(=O)O)c1=O showed an inhibition of 36%.

These compounds were tested against Aldo-keto reductase family 1 member B1 (Bos taurus) (UniProt P16116) (assay: In vitro inhibitory activity against Aldose reductase 2 obtained from calf lenses at a concentration of 94 uM).
In short: as §1

In the case of CC(=O)c1c(-c2ccccc2)nn(CC(=O)O)c(=O)c1Nc1ccc(Cl)cc1, the inhibition is reported as 27%.
